The experiment is described as follows: Mean plasma clotting time (APTT) was measured following a single colonic dose with heparin in rats. The experiment is classed as functional, Rattus norvegicus. The procedure, abridged: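 Male Sprague-Dawley rats (300-350 g, fasted 12 h, groups of 5) were anesthetized with ketamine 44 mg/kg im and given one colonic dose (1 mL/kg) by catheter through the anus. Dosing was delivery agent 50 mg/kg plus heparin 25 mg/kg for single agents, or 50 mg/kg for mixtures, as a sonicated solution of apparent pH about 7. Citrated cardiac blood was taken at 0-1.5 h, and mean peak plasma APTT was reported.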
On to `O=C(O)CCCCCCCCCNC(=O)c1ccccc1F`, for which the APTT was found to be 27 s.

`O=C(O)CCCCCCCCCCCNC(=O)c1ccccc1` yielded an APTT of 24 s.

`O=C(O)CCCCCCCCCCCNC(=O)c1ccccc1F` registered an APTT of 33 s.

`Cc1ccccc1C(=O)NCCCCCCCCCC(=O)O` gave an APTT of 34 s.

Turning to `O=C(O)CCCCCNC(=O)c1ccccc1F`, the APTT came to 28 s.

`O=C(O)CCCNC(=O)c1ccccc1F`: the APTT turned out to be 22 s.

`Cc1ccccc1C(=O)NCCCCCC(=O)O` showed an APTT of 26 s.

Regarding `COc1ccccc1C(=O)NCCCCCCCCCC(=O)O`, the APTT was found to be 50 s.

`COc1ccccc1C(=O)NCCCCCCCCCCCC(=O)O` came in with an APTT of 54 s.

In turn, `Cc1ccccc1C(=O)NCCCCCCCCCCCC(=O)O` returned an APTT of 30 s.

`O=C(O)CCCCCNC(=O)c1ccccc1` yielded an APTT of 33 s.

As for `O=C(O)CCCNC(=O)c1ccccc1`, the APTT is 22 s.

On to `O=C(O)CCCCCCCCCNC(=O)c1ccccc1`, for which the APTT was found to be 31 s.

In turn, `O=C(O)CCCCCCCNC(=O)c1ccccc1` came in with an APTT of 21 s.

Molecule `COc1ccccc1C(=O)NCCCCCCCC(=O)O` displayed an APTT of 27 s.

`Cc1ccccc1C(=O)NCCCCCCCC(=O)O` showed an APTT of 23 s.

For the molecule `O=C(O)CCCCCCCNC(=O)c1ccccc1F`, the APTT is given as 25 s.

Molecule `O=C(O)CCCNC(=O)c1ccccc1O` had an APTT of 31 s.

Consider `O=C(O)CCCCCCCCCCCNC(=O)c1ccccc1O`, for which the APTT was found to be 86 s.

Molecule `O=C(O)CCCCCCCCCNC(=O)c1ccccc1O` came in with an APTT of 153 s.

`O=C(O)CCCCCNC(=O)c1ccccc1O` displayed an APTT of 24 s.

In the case of `COc1ccccc1C(=O)NCCCCCC(=O)O`, the APTT is 31 s.

In turn, `Cc1ccccc1C(=O)NCCCC(=O)O` displayed an APTT of 24 s.

Turning to `COc1ccccc1C(=O)NCCCC(=O)O`, the APTT is given as 26 s.

In turn, `O=C(O)CCCCCCCNC(=O)c1ccccc1O` [SALCAPROZIC ACID] displayed an APTT of 125 s.

The record behind these values is ChEMBL document CHEMBL1133654, “Studies directed at the use of a parallel synthesis matrix to increase throughput in an in vivo assay” (2000).
